# Results of several laboratories.
# Protocols differ between the studies behind these lines.
# DHFR: Dihydrofolate reductase (DHFR, Homo sapiens, UniProt P00374)
# FAAH: Fatty-acid amide hydrolase 1 (FAAH, Homo sapiens, UniProt O00519)
# HTR2B: 5-hydroxytryptamine receptor 2B (HTR2B, Homo sapiens, UniProt P41595)
# TOP2A: DNA topoisomerase 2-alpha (TOP2A, Homo sapiens, UniProt P11388)
Compound,target,observed,mode,technique,notes,IC50
S=C(NN=Cc1ccc(N2CCCCC2)cc1)Nc1cccc(Br)c1,DHFR,enzyme activity,inhibitor,,,30.2 µM
O=C(C=Cc1ccc(O)c(O)c1)OCc1ccccc1,DHFR,enzyme activity,inhibitor,absorbance,,12.6 µM
O=C(Nc1ccc(-c2ccc3ncccc3c2)cc1)C1CCN(S(=O)(=O)c2ccccc2Cl)CC1,FAAH,enzyme activity,inhibitor,fluorescence,,0.0508 µM
Cc1ccccc1NC(=O)C=Cc1ccc(O)c(O)c1,DHFR,enzyme activity,inhibitor,absorbance,,1.1 µM
c1ccc(O[C@H]2CCN(Cc3ccc(-c4ccn[nH]4)o3)C2)cc1,HTR2B,calcium signal,antagonist,,,15.6 µM
O=c1nc(SCc2cc(F)cc(C(F)(F)F)c2)nc(SCc2ccc3sccc3c2)[nH]1,TOP2A,enzyme activity,inhibitor,,,13.3 µM
NCC1Cc2cc(F)ccc2N(C(=O)Cc2cc(F)ccc2Br)C1 (stereo not shown),"5-hydroxytryptamine receptor 2C (HTR2C, Homo sapiens, UniProt P28335)",calcium signal,antagonist,,,43.4 µM
O=C(Nc1ccc(-c2cccc3cccnc23)cc1)C1CCN(S(=O)(=O)c2ccccc2Cl)CC1,FAAH,enzyme activity,inhibitor,fluorescence,,0.135 µM
Cc1nc(CSc2nc(SCc3cc(F)cc(C(F)(F)F)c3)nc(=O)[nH]2)cs1,TOP2A,enzyme activity,inhibitor,,,55 µM
Cc1ccc(CNC(=S)NN=Cc2ccc(N3CCCCC3)cc2)cc1,DHFR,enzyme activity,inhibitor,,,33.9 µM
O=c1nc(SCc2cc(F)cc(C(F)(F)F)c2)nc(SCc2ccc3ccccc3n2)[nH]1,TOP2A,enzyme activity,inhibitor,,,18.6 µM
S=C(NCc1ccc(Cl)cc1)NN=Cc1ccc(N2CCCCC2)cc1,DHFR,enzyme activity,inhibitor,,,20.6 µM
Cc1[nH]c2ccccc2c1SCCNC(=O)C1NCCC1C1CC1 (stereo not shown),HTR2B,calcium signal,antagonist,,,5.36 µM
O=C(C=Cc1ccc(O)c(O)c1)Oc1cccc2cccnc12,DHFR,enzyme activity,inhibitor,absorbance,,13 µM
COc1cccc(NC(=S)NN=Cc2ccc(N3CCCCC3)cc2)c1,DHFR,enzyme activity,inhibitor,,,22.4 µM
O=C(Nc1ccc(-c2cccc3ncccc23)cc1)C1CCN(S(=O)(=O)c2ccccc2Cl)CC1,FAAH,enzyme activity,inhibitor,fluorescence,,0.0196 µM
Cc1ccc(F)c(O)c1CN1CCN(C2CCCC2O)CC1 (stereo not shown),HTR2B,calcium signal,antagonist,,,0.134 µM
COc1ccc(NC(=S)NN=Cc2ccc(N3CCCCC3)cc2)cc1,DHFR,enzyme activity,inhibitor,,,44.6 µM
O=C1CC(CCNCc2ccc(-c3cccc(Br)c3)o2)CN1 (stereo not shown),HTR2B,calcium signal,antagonist,,,8.62 µM
CC(=O)Nc1ccc(Nc2nc(-c3sc(N)nc3C)cs2)cc1,"Lysyl oxidase homolog 1 (LOXL1, Homo sapiens, UniProt Q08397)",enzyme activity,inhibitor,fluorescence,with preincubation,> 10 µM
Cc1cccc(OCCCC(=O)N2CCNCc3ccccc32)c1,HTR2B,calcium signal,antagonist,,,16.9 µM
S=C(NCc1ccccc1)NN=Cc1ccc(N2CCCCC2)cc1,DHFR,enzyme activity,inhibitor,,,31.3 µM
